HKDC1 inhibitor – HKDC1 hexokinase inhibitors, primary screen, biochemical, fluorescence, uHTS | Q2TB90 | recombinant HKDC1, G6PDH/diaphorase resazurin coupled fluorescence | inhibition, % at 20 µM | actives 0.16% (n = 340,000);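 active = inhibition above about 35% when tested at 20 µM, limit read from the data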;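 note: plate controls were DMSO wells with enzyme for no effect and DMSO wells lacking enzyme for full effect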
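Assay system: recombinant HKDC1 hexokinase; detection: coupled resazurin fluorescence, excitation 525 nm, emission 613 nm; benchmarks: DMSO-plus-enzyme-mix negative control, buffer-substituted positive control; compound dosing: single 20 µM dose; schedule: 90 min at room temperature in dark; also added: glucose plus 1 mM ATP as hexokinase substrates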
Diaphorase inh – diaphorase inhibitors and chemical oxidizers, primary screen, counter-screen for diaphorase-coupled primary assays, biochemical, uHTS, resorufin fluorescence | diaphorase resazurin-to-resorufin fluorescence, NADH, 16 min; bacterial (C. kluyveri) enzyme, not human | inhibition, % at 20 µM | actives 0.69% (n = 190,000);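 active = primary screen inhibition at 20 µM above a set limit, cut at about 50% in these data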;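 note: plate controls were DMSO with full reaction for no effect and wells lacking NADH for full effect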
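controls = No-NADH positive control and DMSO neutral control | system = Clostridium kluyveri diaphorase enzyme | timing = reaction incubation of 16 min at room temperature | signal = resorufin fluorescence 544/590 nm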
PfGluPho inh – PfG6PD enzyme inhibitors, primary screen, biochemical, fluorescence intensity, uHTS | AID 504690, 2011 | glucose-6-phosphate dehydrogenase-6-phosphogluconolactonase (Plasmodium falciparum 3D7) | PfGluPho enzyme, NADPH resazurin-diaphorase fluorescence | inhibition, % at 20 µM | actives 0.78% (n = 350,000);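 active = inhibition reaching at least a set limit at 20 µM in the primary screen, cut at about 59% in these data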;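 note: 0% = DMSO wells with substrate and 100% = DMSO wells lacking glucose-6-phosphate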
G6PDH counter – L. mesenteroides G6PDH inhibitors, counter-screen for G6PDH-coupled screening assays, biochemical, Leuconostoc mesenteroides enzyme; Purified L. mesenteroides G6PDH, diaphorase/resazurin coupled fluorescence, 45 min; inhibition, % at 5 µM; actives 0.12% (n = 200,000); in the data active = inhibition above about 50%
The depositor's hits bear a star; / = no result given. An excerpt weighted towards active compounds, which were near 1.3% of everything screened.

SMILES	HKDC1 inhibitor	Diaphorase inh	PfGluPho inh	G6PDH counter
COc1ccc(CNC(=O)c2c(C)oc3c2C(=O)c2ccccc2C3=O)cc1	11.6	11.4	30.8	62.3*
COc1cc2nc(=S)n3[nH]c(COc4ccccc4C)nc3c2cc1OC	-16.2	91.3*	25.8	5.4
Oc1ccc(CN2CCN(c3ccccc3)CC2)c2cccnc12	-26.1	65.7*	-9.9	19.4
CN1C(=O)C(Cl)(Cl)C(=O)c2ccccc21	-7.0	76.3*	44.1	24.9
Cc1cccc(NC(=O)CSCC(=O)OCc2ccccn2)c1	-7.9	/	-1.8	/
COc1ccc(CC(=O)Nc2cc(S(=O)(=O)N3CCCC3)ccc2Cl)c(OC)c1	2.3	/	-7.3	/
Oc1cc(O)c2c(c1)O[C@H](c1ccc(O)c(O)c1)[C@H](O)C2	-1.9	/	17.7	/
COc1cc(-c2nnc(SCc3cc(=O)oc4cc(O)c(O)cc34)o2)cc(OC)c1OC	29.5	67.1*	-35.5	-0.2
CN1c2ccccc2N(C)C1(C)c1cccc2ccccc12	28.2	58.8*	32.3	-4.2
CCCCN1CC(COCc2ccccc2)Oc2ccccc2S1(=O)=O (configuration not stated)	16.4	/	11.1	/
COc1cc([N+](=O)[O-])cc(/C=N/NC(=O)CC#N)c1O	/	51.1*	/	20.6
O=C(O)C1OC(Oc2c(-c3ccc(O)c(O)c3)oc3cc(O)cc(O)c3c2=O)C(O)C(O)C1O (configuration not stated)	2.9	54.7*	-26.4	35.7
O=C(OCC(=O)N1CCN(C(=O)c2ccco2)CC1)c1cc(-c2ccco2)nc2ccccc12	37.1*	37.9	45.9	4.9
OCc1ccccc1N=c1ssnc1Cl	/	15.6	/	2.9
O=C(NNc1nc2ccccc2s1)c1ccc(F)cc1	-13.6	9.1	3.2	1.4
O=S(=O)(/C=C/C=C/S(=O)(=O)c1ccccc1)c1ccccc1	17.4	/	42.7	/
CCn1c(C)c(C(C)=O)c(NCc2ccccc2)nc1=S	-2.3	52.0*	-8.4	7.6
Cc1ccc(NC(=O)c2cccc(S(=O)(=O)N3CCN(C)CC3)c2)cc1F	-3.4	/	5.0	/
COc1ccc2c(c1)-c1nc(/N=C/c3cccc(OC)c3O)sc1CC2	18.7	0.0	23.3	-2.1
On1c2c(c3c4nonc4ccc31)CCCC2	/	55.5*	/	47.3
O=C(COc1cccnc1[N+](=O)[O-])N1CCN(C(=O)c2ccco2)CC1	4.7	58.9*	22.3	12.4
N#C/C(=N\Nc1ccc(S(=O)(=O)N2CCc3ccccc32)cc1)C(N)=S	0.8	56.5*	-10.9	-3.3
COc1ccc(N(CCCN2C(=O)c3cccc4cccc(c34)C2=O)C(=O)c2ccncc2)cc1	14.2	37.5	14.1	0.3
O=Nc1ccc(NOC(=O)c2ccccc2)cc1	-4.9	9.7	-1.7	7.2
COc1cc(Cl)cc(/C=N/NC(N)=O)c1O	-9.8	26.2	-3.9	53.5*
SMILES	HKDC1 inhibitor	Diaphorase inh	PfGluPho inh	G6PDH counter
CCCn1c(N)c(C(=O)CSc2nc(N)cc(=O)[nH]2)c(=O)n(C)c1=O	-1.6	/	2.5	/
O=c1c2ccc(Cl)cc2nc(-c2ccc([N+](=O)[O-])cc2)n1O	-5.7	-3.9	5.8	4.3
Cc1nc2ccccc2n1CCc1nc2c3ccccc3nc(=S)n2[nH]1	4.4	89.2*	18.8	-0.7
O=C(CS(=O)(=O)c1cn(Cc2ccc(F)cc2)c2ccccc12)N1CCOCC1	4.7	69.2*	-6.4	7.8
O=C(c1ccc(N2CCN(C(=O)c3ccccc3)CC2)cc1)c1cccc(F)c1	-5.7	/	-1.1	/
O=C(O)Cc1ccc(C(=O)c2ccc(Cl)cc2Cl)s1	-6.7	83.0*	-0.9	12.7
CC(=O)Nc1ccc(C(=O)OCC(=O)N(Cc2ccccc2)C(C)(C)C)cc1	-7.6	53.9*	-4.2	0.0
Cc1ccccc1NC(=S)Nc1cccc2cnccc12	13.4	52.1*	34.8	20.7
N#CCSc1ccccc1NC(=O)CN1C(=O)C2CC=CCC2C1=O (configuration not stated)	-5.3	/	14.5	/
Oc1c(CN2CCN(c3ccccn3)CC2)cc(Cl)c2cccnc12	-3.0	53.0*	-20.7	-22.2
CC(C)C(NC(=O)C1CC(=O)N(Cc2ccccc2)C1)c1nc2ccccc2[nH]1 (configuration not stated)	-2.4	/	-24.6	/
O=[N+]([O-])C1=CC=C2C(=NC3(CCCCC3)N2O)C1=NCCc1ccccc1	0.0	62.9*	-10.6	14.9
Nc1c(N2CCCC2)cc(Cl)c2nonc12	-4.5	61.7*	-72.2	56.6*
Cc1cc(Br)ccc1NC(=O)CN(C)C(=O)C1CCN(c2ncnc3sc(C)c(C)c23)CC1	1.4	/	-8.6	/
COc1ccc(CN(C)C(=O)c2cc(S(=O)(=O)N3CCOCC3)ccc2N2CCCC2)cc1	-4.8	/	-0.4	/
CCOC(=O)C1=C(C)NC(=O)NC1c1c(C)nn(-c2ccccc2)c1Cl (configuration not stated)	24.3	52.1*	11.4	1.2
Cc1cccnc1Nc1nc(-c2ccccn2)cs1	-3.0	16.0	11.5	53.4*
Nc1ncc(Br)cc1N=Cc1ccccc1	9.9	49.9	88.6*	12.3
Cc1ccc2c(c1)C1C=CCC1C(C(=O)O)N2 (configuration not stated)	/	63.0*	/	2.5
Cc1c(N=Nc2c(-c3ccc([N+](=O)[O-])cc3)[nH]n(C(N)=S)c2=O)cccc1[N+](=O)[O-]	4.8	53.5*	12.4	5.5
O=C1NC(c2cccc(OCc3ccccc3)c2)Nc2ccccc21 (configuration not stated)	-1.5	/	11.2	/
C=CCn1c(SCC)nc2sc3c(c2c1=O)CCc1ccccc1-3	-0.3	11.3	-1.3	3.7
O=C1/C(=C/c2ccc(O)c(O)c2)SC(=S)N1Nc1ccccc1	9.1	56.1*	-2.0	4.2
COC(=O)C1=C(C)NC(C)=C(C(=O)OC)C1c1ccccc1[N+](=O)[O-]	-6.0	45.0	74.7*	24.7
COc1ccccc1N(C)S(=O)(=O)c1ccc(Cl)c(C(=O)NNC(=O)c2ccccc2O)c1	-15.9	/	-22.7	/
SMILES	HKDC1 inhibitor	Diaphorase inh	PfGluPho inh	G6PDH counter
Nc1ccccc1Sc1nc2ccccc2[nH]1	1.3	-9.1	62.1*	-3.3
Oc1ccc(CNc2ccccc2F)c2cccnc12	-19.7	88.9*	-1.5	20.4
Nc1ccc(N2CCCCC2)c2nonc12	8.6	29.7	51.9	53.6*
O=C(NCCc1ccccc1)c1cccc(NC(=O)C2CCCC2)c1	-4.1	/	27.9	/
Cc1cc(C)c(S(=O)(=O)Oc2ccccc2[N+](=O)[O-])c(C)c1	-2.2	/	15.7	/
CC[C@]12c3[nH]c4ccc(OC)cc4c3CCN1C(=O)C(CC(=O)NC(C)(C)C)C[C@@H]2C(=O)N1CCN(C(=O)c2ccco2)CC1 (some centres not stated)	-6.7	/	8.3	/

Assay outcomes deposited in PubChem BioAssay by Sanford-Burnham Center for Chemical Genomics.
